Values after ≈ are worked out from the molar mass of the structure shown. “Also recorded” adds a separate entry of the source.
What was measured:
[1] = system: MCF-7S human breast carcinoma; conditions: read-out: IC50, MCF-7S cell growth; cited from earlier work
[2] = system: KB human epidermoid carcinoma; conditions: read-out: IC50, KB cell growth; cited from earlier work
[3] = system: HT-29 human colon cancer cells; assay: Cytotoxicity against HT-29 cells; type: cell-based
In short: (§1)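 Cell growth-inhibition screen with paclitaxel as positive control. Each measurement was run in triplicate, and each value is representative of two independent experiments. IC50 was calculated by nonlinear regression.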

caspase-3 = assay: Caspase-3 activation by Western blot; type: cell-based, human; conditions: 24 h incubation; 1, 5 and 10 μM; cleaved caspase-3 Western blot
[4] = system: HT-29 human colon cancer cell; conditions: 8-day treatment; cited from earlier work
[5] = system: several human cancer cell lines; conditions: cited from earlier work
[6] = system: CCD-112CoN normal human colon cells; assay: Cytotoxicity against CCD-112CoN cells; type: cell-based
In short: as §1

[7] = system: HT-29 cells implanted in immunodeficient NCr nu/nu mice; assay: In vivo hollow fiber assay
In short: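 Eight- to nine-week-old mice carrying HT-29 cells in hollow fibers received ip doses once daily on days 3–6 after implantation. Vehicle was diluted with water to 13% DMSO and 25% Cremophor; paclitaxel 5 mg/kg was the positive control. Body weight was recorded daily. Fibers were retrieved on day 7 for modified MTT. Net growth (day 7 − day 0 absorbance) was expressed relative to vehicle; n = 6 control, 3 per treatment.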

topo IIα = topo IIα (Homo sapiens, UniProt P11388); assay: Topoisomerase II assay; type: biochemical; conditions: 100 μM
Sequence of topo IIα (P11388 whole entry): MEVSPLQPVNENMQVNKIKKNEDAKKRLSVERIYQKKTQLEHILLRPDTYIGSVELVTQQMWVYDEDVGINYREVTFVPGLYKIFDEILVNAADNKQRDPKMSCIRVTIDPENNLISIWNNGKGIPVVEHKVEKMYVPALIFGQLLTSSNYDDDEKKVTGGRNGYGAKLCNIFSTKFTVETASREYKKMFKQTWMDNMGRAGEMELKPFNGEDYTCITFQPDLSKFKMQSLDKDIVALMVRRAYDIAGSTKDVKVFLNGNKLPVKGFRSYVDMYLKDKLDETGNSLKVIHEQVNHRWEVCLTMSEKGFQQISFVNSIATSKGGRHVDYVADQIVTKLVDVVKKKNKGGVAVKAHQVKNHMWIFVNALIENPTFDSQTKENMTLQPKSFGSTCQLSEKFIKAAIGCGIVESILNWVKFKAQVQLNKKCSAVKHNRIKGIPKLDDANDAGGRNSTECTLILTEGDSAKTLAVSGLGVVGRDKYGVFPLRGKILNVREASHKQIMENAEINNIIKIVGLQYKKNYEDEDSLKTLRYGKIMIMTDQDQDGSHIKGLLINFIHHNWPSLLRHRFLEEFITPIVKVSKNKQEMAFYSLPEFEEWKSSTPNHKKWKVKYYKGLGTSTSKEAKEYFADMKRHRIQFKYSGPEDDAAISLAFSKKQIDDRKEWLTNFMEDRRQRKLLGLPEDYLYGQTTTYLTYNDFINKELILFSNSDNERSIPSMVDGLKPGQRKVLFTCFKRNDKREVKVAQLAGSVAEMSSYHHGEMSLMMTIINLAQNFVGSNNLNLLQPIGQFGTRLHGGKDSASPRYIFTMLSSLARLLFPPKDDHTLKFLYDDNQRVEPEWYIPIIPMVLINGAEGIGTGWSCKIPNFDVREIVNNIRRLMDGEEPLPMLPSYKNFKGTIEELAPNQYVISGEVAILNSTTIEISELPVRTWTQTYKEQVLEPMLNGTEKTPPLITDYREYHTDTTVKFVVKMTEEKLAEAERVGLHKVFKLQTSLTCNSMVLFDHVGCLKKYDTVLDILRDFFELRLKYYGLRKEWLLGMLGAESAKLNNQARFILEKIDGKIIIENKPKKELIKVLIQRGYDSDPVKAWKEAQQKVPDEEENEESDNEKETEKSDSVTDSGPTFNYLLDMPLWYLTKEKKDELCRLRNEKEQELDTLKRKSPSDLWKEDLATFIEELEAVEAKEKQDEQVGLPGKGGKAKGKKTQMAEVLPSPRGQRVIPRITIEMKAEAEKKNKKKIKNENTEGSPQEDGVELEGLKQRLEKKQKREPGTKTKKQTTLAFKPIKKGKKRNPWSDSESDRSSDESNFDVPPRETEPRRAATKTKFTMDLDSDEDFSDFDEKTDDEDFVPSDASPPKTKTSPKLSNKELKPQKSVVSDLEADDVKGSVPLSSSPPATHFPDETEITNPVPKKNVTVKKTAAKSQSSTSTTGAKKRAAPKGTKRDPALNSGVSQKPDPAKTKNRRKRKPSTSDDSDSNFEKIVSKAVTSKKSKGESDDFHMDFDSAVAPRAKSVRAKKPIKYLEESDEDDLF

[8] = cited from earlier work
[9] = system: SKW-3 chronic lymphoid leukemia cells; conditions: cited from earlier work
[10] = system: P-388 murine lymphocytic leukemia cells; conditions: cited from earlier work
topoisomerase = conditions: cited from earlier work
[11] = system: a broad spectrum of normal and tumor cell lines; conditions: cited from earlier work
KB cells = conditions: cited from earlier work

Question: What does the source list for `COc1cc2c(O[C@@H]3O[C@H](C)[C@@H](O)[C@H](O)[C@H]3O)c3c(c(-c4ccc5c(c4)OCO5)c2cc1OC)C(=O)OC3` [Patentiflorin A]?
Answer: IC50 [1]: 3 nM; IC50 [2]: 4 nM

Question: Which results are given for `COc1cc([C@@H]2c3cc4c(cc3[C@@H](O[C@@H]3O[C@@H]5CO[C@@H](C)O[C@H]5[C@H](O)[C@H]3O)[C@H]3COC(=O)[C@H]23)OCO4)cc(OC)c1O` [etoposide]?
Answer: cytotoxicity against HT-29 human colon cancer cells (in words) [3]: inactive; caspase-3 activation in HT-29 cells (caspase-3): did not induce caspase-3 activation; HT-29 cell apoptosis induction [4]: induced HT-29 human colon cancer cell apoptosis

Question: What does the source list for `COc1cc2c(OC)c3c(c(-c4ccc5c(c4)OCO5)c2cc1OC)C(=O)OC3` [justicidin A]?
Answer: IC50 toward several human cancer cell lines [5]: 0.002 to 0.007 µg/mL; cytotoxicity (in words) [5]: highly cytotoxic

Question: With `COc1cc2c(O[C@@H]3OC[C@H](OC(C)=O)[C@H](OC(C)=O)[C@H]3O)c3c(c(-c4ccc5c(c4)OCO5)c2cc1OC)C(=O)OC3` [Compound 1, 7-O-[(3,4-di-O-acetyl)-α-L-arabinopyranosyl]-4,5-dimethoxy-3′,4′-methylenedioxy-2,7′-cycloligna-7,7′-dieno-9,9′-lactone] as the molecule, how does the “cytotoxicity toward CCD-112CoN human normal colon cells (in words)” value [6] read?
Answer: noncytotoxic

Question: And the “toxicity in treated mice” value ([7]; 5.0-20.0 mg/kg ip once daily for 4 days, NCr nu/nu mice)?
Answer: No gross toxicity was observed; also recorded: no signs of toxicity

Question: And the “relative HT-29 cell growth in hollow fibers” value ([7]; 10.0, 15.0 or 20.0 mg/kg ip once daily for 4 days, compared with 5 mg/kg ip, NCr nu/nu mice)?
Answer: statistically significantly different

Question: And the “activity in in vivo hollow fiber assay” value ([7]; HT-29 cells implanted in NCr nu/nu mice)?
Answer: showed activity

Question: What about the “topo IIα inhibition (in words)” value (topo IIα) of the same molecule?
Answer: did not inhibit DNA topoisomerase IIα activity

Question: And the “caspase-3 activation in HT-29 cells” value (caspase-3)?
Answer: induced activation of caspase-3

Question: With `COc1ccc(-c2c3c(c(OC)c4cc5c(cc24)OCO5)COC3=O)cc1OC` [chinensinaphthol methyl ether] as the molecule, how does the “cytotoxicity (in words)” value [5] read?
Answer: did not show such activity

Question: With `COc1cc2c(O[C@@H]3OC[C@H](O)[C@H](O)[C@H]3O)c3c(c(-c4ccc5c(c4)OCO5)c2cc1OC)C(=O)OC3` [Compound 4, phyllanthusmin C] as the molecule, how does the “cytotoxicity toward CCD-112CoN human normal colon cells (in words)” value [6] read?
Answer: noncytotoxic

Question: For Cleistanthoside A tetraacetate, which “IG50 values, cytotoxicity” value [8] is on record?
Answer: in the nanomolar range

Question: Which “cytotoxicity toward SKW-3 cells (in words)” value [9] does the source give for `COc1cc2cc3c(c(-c4ccc5c(c4)OCO5)c2cc1OC)C(=O)CO3` [Justicidin B] here?
Answer: cytotoxic

Question: For `CC(=O)O[C@H]1C(=O)[C@@]2(C)[C@H]([C@H](OC(=O)c3ccccc3)[C@]3(O)C[C@H](OC(=O)[C@H](O)[C@@H](NC(=O)c4ccccc4)c4ccccc4)C(C)=C1C3(C)C)[C@]1(OC(C)=O)CO[C@@H]1C[C@@H]2O` [paclitaxel], which IC50 ([3]; Homo sapiens, HT-29, read-out: IC50 values toward the HT-29 cells) is on record?
Answer: 1 nM

Question: With `COc1cc2c(O[C@@H]3OC[C@H](O)[C@H](O)[C@H]3O)c3c(c(-c4ccc5c(c4)OCO5)c2cc1OC)C(=O)OC3` [Acutissimalignan A] as the molecule, how does the “IC50 toward P-388 cells” value [10] read?
Answer: 0.02 µg/mL (≈ 0.039 µM)

Question: For `COc1cc2c(-c3ccc4c(c3)OCO4)c3c(cc2cc1O)COC3=O` [daurinol], which “formation of open circular and linear DNA from topoisomerase-DNA cleavable intermediate” value (topoisomerase) is on record?
Answer: did not induce the formation of open circular and linear DNA

Question: Which “selectivity of cytotoxicity, tumor versus normal cell lines (in words)” value [11] does the source give for `COc1cc2c(O[C@@H]3O[C@H](CO)[C@@H](O)[C@H](O)[C@H]3O)c3c(c(-c4ccc5c(c4)OCO5)c2cc1OC)C(=O)OC3` [cleistanthin B] here?
Answer: showed cytotoxicity toward human tumor cells selectively

Question: With `COc1cc2c(OC3OCC(OC)C(OC)C3O)c3c(c(-c4ccc5c(c4)OCO5)c2cc1OC)C(=O)OC3` (centres unmarked) [Cleistanthin A] as the molecule, how does the “GI50 toward KB cells” value (KB cells) read?
Answer: 5.6 nM

Question: Which “cytotoxicity against HT-29 human colon cancer cells (in words)” value [3] does the source give for `COc1cc2c(O[C@@H]3O[C@H](CO)[C@@H](O)[C@H](O)[C@H]3O)c3c(c(-c4ccc5c(c4)OCO5)c2cc1OC)C(=O)OC3` [Compound 5, cleistanthin B] here?
Answer: inactive
